PfG6PD inh: PfG6PD (Plasmodium falciparum) enzyme inhibition | hit rate 0.78% among 350,000 | AID 504690 | inhibition, % at 20 µM | PfGluPho enzyme, NADPH resazurin-diaphorase fluorescence;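 active means inhibition reaching at least a set limit at 20 µM in the primary screen, cut at about 59% in these data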;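 further: 0% = DMSO wells with substrate and 100% = DMSO wells lacking glucose-6-phosphate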
HKDC1 inh: inhibitors of human hexokinase HKDC1; inhibition, % at 20 µM; hit rate 0.16% among 340,000; recombinant HKDC1, G6PDH/diaphorase resazurin coupled fluorescence;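 active means inhibition above about 35% when tested at 20 µM, limit read from the data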;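 further: plate controls were DMSO wells with enzyme for no effect and DMSO wells lacking enzyme for full effect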
Target sequence (Q2TB90 whole entry, looked up): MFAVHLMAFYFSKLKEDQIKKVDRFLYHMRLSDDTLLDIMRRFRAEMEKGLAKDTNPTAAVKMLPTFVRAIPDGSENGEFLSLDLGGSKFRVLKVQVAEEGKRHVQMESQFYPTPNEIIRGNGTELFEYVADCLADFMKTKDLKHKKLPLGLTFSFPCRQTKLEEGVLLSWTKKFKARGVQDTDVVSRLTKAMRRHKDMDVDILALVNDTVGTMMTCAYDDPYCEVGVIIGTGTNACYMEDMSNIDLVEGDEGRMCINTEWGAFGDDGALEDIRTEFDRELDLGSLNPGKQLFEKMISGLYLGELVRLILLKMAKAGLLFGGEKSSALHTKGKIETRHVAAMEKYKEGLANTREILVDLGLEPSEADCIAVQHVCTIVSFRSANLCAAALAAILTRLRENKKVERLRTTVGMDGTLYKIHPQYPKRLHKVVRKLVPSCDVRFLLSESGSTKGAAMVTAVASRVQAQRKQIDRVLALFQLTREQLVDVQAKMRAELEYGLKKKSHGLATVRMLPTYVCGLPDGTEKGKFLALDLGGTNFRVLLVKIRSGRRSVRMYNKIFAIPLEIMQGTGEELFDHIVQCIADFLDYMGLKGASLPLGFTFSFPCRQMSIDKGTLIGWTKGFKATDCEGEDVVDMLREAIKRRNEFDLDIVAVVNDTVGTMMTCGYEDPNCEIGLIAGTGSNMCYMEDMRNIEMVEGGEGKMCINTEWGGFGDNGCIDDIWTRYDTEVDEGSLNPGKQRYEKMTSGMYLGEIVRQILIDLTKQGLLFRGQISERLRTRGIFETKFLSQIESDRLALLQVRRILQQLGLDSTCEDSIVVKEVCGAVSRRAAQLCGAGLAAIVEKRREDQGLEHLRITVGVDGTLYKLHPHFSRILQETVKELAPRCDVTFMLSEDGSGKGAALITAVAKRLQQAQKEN
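Test system: HK5 enzyme. Quantity: 5 µg/mL HK5 final. Reagent: glucose and ATP substrates. Schedule: 90 min reaction incubation at room temperature, dark. Technique: resazurin-to-resorufin fluorescence via G6PDH and diaphorase coupling, 525/613 nm. Control set: DMSO wells with and without enzyme mix.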
Diaph inh CS: diaphorase inhibition or chemical oxidation counter-screen. diaphorase resazurin-to-resorufin fluorescence, NADH, 16 min; bacterial (C. kluyveri) enzyme, not human. inhibition, % at 20 µM. hit rate 0.69% among 190,000. AID 1217;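 active means primary screen inhibition at 20 µM above a set limit, cut at about 50% in these data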;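 further: plate controls were DMSO with full reaction for no effect and wells lacking NADH for full effect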
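Test system: diaphorase enzyme from Clostridium kluyveri; amount: diaphorase at 0.14 U/mL in enzyme working solution; detection: fluorescence of resorufin formed from resazurin, Ex 544/Em 590 nm; times: reaction incubation of 16 min at room temperature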
G6PDH CS: counter-screen for G6PDH assay hits: L. mesenteroides G6PDH inhibition | hit rate 0.12% among 200,000 | inhibition, % at 5 µM | Purified L. mesenteroides G6PDH, diaphorase/resazurin coupled fluorescence, 45 min | AID 1020; in the data active means inhibition above about 50%
HKDC1 act conf: HKDC1 (human) activation, single-dose confirmed | shares compounds with HKDC1 inh | recombinant HKDC1, G6PDH/diaphorase resazurin fluorescence; stronger effect = lower value | inhibition, % at 20 µM | hit rate 14% among 740;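 active means inhibition at or below a set negative limit, negative inhibition meaning the enzyme was activated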
An asterisk follows results filed as active; / = not tested or not shown. Compounds with a hit are over-represented: about 1.3% of the library has one in this group of screens.

SMILES	PfG6PD inh	HKDC1 inh	Diaph inh CS	G6PDH CS	others
Cc1cc(C(=O)OCC(=O)Nc2ccc(F)cc2F)c(C)n1C1CC1	-12	-1	/	/
Cc1cc2c(C(C)C)c(O)c(O)c(C=O)c2c(O)c1-c1c(C)cc2c(C(C)C)c(O)c(O)c(C=O)c2c1O	/	/	64*	28
CN1CC[C@@]2(C)c3cc(O)ccc3N(C)C2O1 (stereo not given in full)	64*	16	/	/
CCOc1ccc(N2C(=O)/C(=C/c3ccco3)C(=O)NC2=S)cc1	33	81*	/	/
CC[C@]12CC[C@H](O)CC1=CCC1C2CC[C@]2(C)C(=O)CCC12 (stereo not given in full)	-15	7	/	/
O=C1NC(=O)N(c2ccccc2)C(=O)/C1=C\c1ccc([N+](=O)[O-])s1	81*	2	/	/
Cc1nc2ccccc2c(=O)n1-c1ccc(Br)cc1[N+](=O)[O-]	-14	14	70*	9
CN(C)C(=S)SSC(=S)N(C)C	95*	-12	23	5
C[C@@]1(CO)[C@H](O)CC[C@@]2(C)[C@H]1CC[C@H]1C[C@@H]3C[C@@]12CC[C@]3(O)CO	/	/	2	54*
Cc1ccc2c(c1)=C/C(=C\c1c(O)[nH]c(=S)[nH]c1=O)C(=O)N=2	/	/	54*	-14
CCN1CCC(NCC2CCCCC2)CC1	-15	-2	/	/
CCCCCc1nc2ccccc2c(=O)n1-c1ccccc1[N+](=O)[O-]	3	-7	25	8
N#CC1=C(N)Oc2c(c(=O)sc3ccccc23)C1c1ccncc1 (stereo not given)	-39	-58	9	4	HKDC1 act conf=-22
COC(=O)C1=C(c2c(C)noc2C)C[C@@H]2CC[C@H]1N2C(=O)N1CCC(O)(c2ccc(Cl)cc2)CC1	3	-2	/	/
Cc1nc2ccccc2c(=O)n1-c1ccccc1[N+](=O)[O-]	0	-15	25	2
CCCCCn1c(NC(=O)c2ccco2)c(C(=O)OCC)c2nc3ccccc3nc21	24	9	68*	32
COC(=O)C1=C(c2ccccc2)C[C@@H]2CC[C@H]1N2C	-10	-6	/	/
CCCCCc1nc2c(c(=O)c3ccccc3n2C)c(=O)n1C1CCCCCC1	9	31	-5	-22	HKDC1 act conf=17
O=C(c1ccc(N2CCCCCC2)c([N+](=O)[O-])c1)N1CCC2(CC1)OCCO2	-7	-5	12	8
Cc1ccccc1C(=O)N1CC1C (stereo not given)	10	-4	/	/
O=C(NCC1=C(c2ccc3ccccc3c2)C[C@@H]2CC[C@H]1N2Cc1ccco1)c1cccnc1	-2	/	/	/
CC(=O)c1ccc2c(c1)C1C(Cl)C(Sc3ccccc3[N+](=O)[O-])CC1C(c1ccccc1[N+](=O)[O-])N2 (stereo not given)	59*	16	63*	10
CCOC(=O)c1c(-n2c(C)cc(C=C3C(=O)NC(=O)NC3=O)c2C)sc2c1CCCC2	-4	41*	10	5	HKDC1 act conf=30
CN1C(=O)NC(=O)/C(=C/c2ccc([N+](=O)[O-])s2)C1=O	81*	5	/	/
O=P(N1CC1)(N1CC1)N1CCc2ccccc21	4	-5	/	/
SMILES	PfG6PD inh	HKDC1 inh	Diaph inh CS	G6PDH CS	others
CCc1c(C)nc(N)nc1N1N=C1SCC(=O)OC	-5	-6	77*	6
COc1ccc(C(=O)CC2(CC(=O)c3ccc(OC)cc3)C(=O)N(C)C(=O)N(C)C2=O)cc1	-7	-2	5	2
COc1ccc(OC)c(N2C(=O)NC(=O)/C(=C\c3ccc([N+](=O)[O-])s3)C2=O)c1	51	12	23	6
Nc1cnn(-c2ccccc2)c(=O)c1Cl	7	45*	/	/	HKDC1 act conf=-22
CC(=O)OC1CCC2(C)C(=CC(=O)C3C2CCC2(C)C(OC(C)=O)CCC32)C1 (stereo not given)	-1	-2	/	/
COc1cc2c(cc1OC)-c1c(OC)c(OC)c(OC)c3ccnc(c13)C2=O	48	50*	55*	19	HKDC1 act conf=57
Cc1cccc(N2C(=O)NC(=O)/C(=C\c3cc(C)n(-c4sc5c(c4C#N)CCCC5)c3C)C2=O)c1C	12	72*	28	2	HKDC1 act conf=55
COc1ccc(-c2nc3ccccc3c(=O)n2-c2ccc(OC)cc2)cc1	14	-5	9	12
Cc1ccc2c(c1)=NC(=O)/C(=C/c1c(O)[nH]c(=O)[nH]c1=O)C=2	35	-1	/	/
O=c1[nH]c(O)c(/C=C2/C=CC(c3cc(Cl)ccc3Cl)=N2)c(=O)[nH]1	8	40*	/	/
COc1ccc(CCNCc2sccc2C)cc1	5	-6	/	/
CC12CCC(=O)C=C1CCC1C2CCC2(C)C(O)(C(=O)CO)CCC12O (stereo not given)	-12	-8	/	/
Cc1nn(CCC#N)c2c1P(=S)(N1CCCC1)OC(c1ccc(F)cc1)=N2 (stereo not given)	65*	-11	17	16
Oc1ccc(C[C@H]2NCCc3cc(O)c(O)cc32)cc1O	53	7	/	/
COc1ccc(CCNC(=O)c2c(N)n(CCN3CCOCC3)c3nc4ccccc4nc23)cc1	17	2	59*	-37
CCN(CC)C(=O)c1ccc2c(c1)C1C(Cl)C(Sc3ccccc3[N+](=O)[O-])CC1C(C(=O)O)N2 (stereo not given)	35	12	/	/
O=C(N/N=C/c1c(O)n(C2CC2)c(=S)[nH]c1=O)c1ccccc1O	-37	3	66*	17
O=C(NC1(C(F)(F)F)Oc2ccc(Cl)cc2O1)N1CCC2(CC1)OCCO2 (stereo not given)	7	6	52*	44
CC12CC(=O)C3C(CCC4CC=CCC43C)C1CCC2=O (stereo not given)	0	-1	/	/
COC(=O)C1=C(c2ccc(-c3ccccc3)c(F)c2)C[C@@H]2CC[C@H]1N2C(=O)N1CCc2cc(OC)c(OC)cc2C1	-1	3	/	/

Compound activity from PubChem BioAssay.
